Measurements taken from ChEMBL document CHEMBL3593243, “Discovery of novel, potent, selective and cellular active ADC type PTP1B inhibitors via fragment-docking-oriented de novel design” (Bioorg Med Chem, 2015).
Activity calls are given as the source filed them. The calls are words filed in the database; no cut-off is given here.

Legend:
[1] = target: Tyrosine-protein phosphatase non-receptor type 6 (Homo sapiens) (UniProt P29350); experiment: Inhibition of SHP1 (unknown origin) using pNPP as substrate at 25 uM relative to control
Tyrosine-protein phosphatase non-receptor type 6 (Homo sapiens), sequence (P29350 whole entry): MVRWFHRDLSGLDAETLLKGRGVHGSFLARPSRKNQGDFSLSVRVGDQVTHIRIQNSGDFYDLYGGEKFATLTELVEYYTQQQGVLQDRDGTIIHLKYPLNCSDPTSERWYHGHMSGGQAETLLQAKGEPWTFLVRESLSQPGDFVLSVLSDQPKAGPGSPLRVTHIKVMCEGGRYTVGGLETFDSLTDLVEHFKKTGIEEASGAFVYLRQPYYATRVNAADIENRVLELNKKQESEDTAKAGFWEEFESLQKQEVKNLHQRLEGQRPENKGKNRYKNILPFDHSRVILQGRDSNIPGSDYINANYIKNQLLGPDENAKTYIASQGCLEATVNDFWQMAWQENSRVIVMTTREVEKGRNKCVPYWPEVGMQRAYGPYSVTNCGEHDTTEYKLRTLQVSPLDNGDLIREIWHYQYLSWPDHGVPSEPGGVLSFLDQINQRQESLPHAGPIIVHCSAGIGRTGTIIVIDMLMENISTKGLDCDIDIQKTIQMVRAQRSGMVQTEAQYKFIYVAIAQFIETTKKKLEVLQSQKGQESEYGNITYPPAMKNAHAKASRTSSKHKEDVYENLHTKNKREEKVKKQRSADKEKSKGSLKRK

[2] = target: T1, Tyrosine-protein phosphatase non-receptor type 11 (Homo sapiens) (UniProt Q06124); experiment: Inhibition of SHP2 (unknown origin) using pNPP as substrate at 25 uM relative to control
T1 sequence (whole entry): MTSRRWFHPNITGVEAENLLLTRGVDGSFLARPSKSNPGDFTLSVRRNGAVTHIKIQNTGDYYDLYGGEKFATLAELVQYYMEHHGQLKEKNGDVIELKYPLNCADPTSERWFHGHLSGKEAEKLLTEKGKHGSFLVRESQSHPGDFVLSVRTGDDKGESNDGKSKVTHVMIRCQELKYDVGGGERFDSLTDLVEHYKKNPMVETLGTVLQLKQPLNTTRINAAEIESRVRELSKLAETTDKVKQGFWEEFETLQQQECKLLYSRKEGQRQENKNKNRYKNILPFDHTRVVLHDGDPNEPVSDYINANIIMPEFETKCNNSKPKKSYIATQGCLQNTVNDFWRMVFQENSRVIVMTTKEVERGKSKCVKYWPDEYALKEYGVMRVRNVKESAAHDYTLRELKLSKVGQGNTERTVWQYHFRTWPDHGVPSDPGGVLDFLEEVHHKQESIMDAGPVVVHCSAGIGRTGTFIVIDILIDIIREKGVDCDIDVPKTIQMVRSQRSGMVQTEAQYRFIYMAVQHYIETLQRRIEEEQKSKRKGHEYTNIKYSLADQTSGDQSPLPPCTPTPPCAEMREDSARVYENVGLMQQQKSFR

[3] = target: Receptor-type tyrosine-protein phosphatase F (Homo sapiens) (UniProt P10586); experiment: Inhibition of LAR (unknown origin) using pNPP as substrate at 25 uM relative to control
Receptor-type tyrosine-protein phosphatase F (Homo sapiens), sequence (P10586 whole entry): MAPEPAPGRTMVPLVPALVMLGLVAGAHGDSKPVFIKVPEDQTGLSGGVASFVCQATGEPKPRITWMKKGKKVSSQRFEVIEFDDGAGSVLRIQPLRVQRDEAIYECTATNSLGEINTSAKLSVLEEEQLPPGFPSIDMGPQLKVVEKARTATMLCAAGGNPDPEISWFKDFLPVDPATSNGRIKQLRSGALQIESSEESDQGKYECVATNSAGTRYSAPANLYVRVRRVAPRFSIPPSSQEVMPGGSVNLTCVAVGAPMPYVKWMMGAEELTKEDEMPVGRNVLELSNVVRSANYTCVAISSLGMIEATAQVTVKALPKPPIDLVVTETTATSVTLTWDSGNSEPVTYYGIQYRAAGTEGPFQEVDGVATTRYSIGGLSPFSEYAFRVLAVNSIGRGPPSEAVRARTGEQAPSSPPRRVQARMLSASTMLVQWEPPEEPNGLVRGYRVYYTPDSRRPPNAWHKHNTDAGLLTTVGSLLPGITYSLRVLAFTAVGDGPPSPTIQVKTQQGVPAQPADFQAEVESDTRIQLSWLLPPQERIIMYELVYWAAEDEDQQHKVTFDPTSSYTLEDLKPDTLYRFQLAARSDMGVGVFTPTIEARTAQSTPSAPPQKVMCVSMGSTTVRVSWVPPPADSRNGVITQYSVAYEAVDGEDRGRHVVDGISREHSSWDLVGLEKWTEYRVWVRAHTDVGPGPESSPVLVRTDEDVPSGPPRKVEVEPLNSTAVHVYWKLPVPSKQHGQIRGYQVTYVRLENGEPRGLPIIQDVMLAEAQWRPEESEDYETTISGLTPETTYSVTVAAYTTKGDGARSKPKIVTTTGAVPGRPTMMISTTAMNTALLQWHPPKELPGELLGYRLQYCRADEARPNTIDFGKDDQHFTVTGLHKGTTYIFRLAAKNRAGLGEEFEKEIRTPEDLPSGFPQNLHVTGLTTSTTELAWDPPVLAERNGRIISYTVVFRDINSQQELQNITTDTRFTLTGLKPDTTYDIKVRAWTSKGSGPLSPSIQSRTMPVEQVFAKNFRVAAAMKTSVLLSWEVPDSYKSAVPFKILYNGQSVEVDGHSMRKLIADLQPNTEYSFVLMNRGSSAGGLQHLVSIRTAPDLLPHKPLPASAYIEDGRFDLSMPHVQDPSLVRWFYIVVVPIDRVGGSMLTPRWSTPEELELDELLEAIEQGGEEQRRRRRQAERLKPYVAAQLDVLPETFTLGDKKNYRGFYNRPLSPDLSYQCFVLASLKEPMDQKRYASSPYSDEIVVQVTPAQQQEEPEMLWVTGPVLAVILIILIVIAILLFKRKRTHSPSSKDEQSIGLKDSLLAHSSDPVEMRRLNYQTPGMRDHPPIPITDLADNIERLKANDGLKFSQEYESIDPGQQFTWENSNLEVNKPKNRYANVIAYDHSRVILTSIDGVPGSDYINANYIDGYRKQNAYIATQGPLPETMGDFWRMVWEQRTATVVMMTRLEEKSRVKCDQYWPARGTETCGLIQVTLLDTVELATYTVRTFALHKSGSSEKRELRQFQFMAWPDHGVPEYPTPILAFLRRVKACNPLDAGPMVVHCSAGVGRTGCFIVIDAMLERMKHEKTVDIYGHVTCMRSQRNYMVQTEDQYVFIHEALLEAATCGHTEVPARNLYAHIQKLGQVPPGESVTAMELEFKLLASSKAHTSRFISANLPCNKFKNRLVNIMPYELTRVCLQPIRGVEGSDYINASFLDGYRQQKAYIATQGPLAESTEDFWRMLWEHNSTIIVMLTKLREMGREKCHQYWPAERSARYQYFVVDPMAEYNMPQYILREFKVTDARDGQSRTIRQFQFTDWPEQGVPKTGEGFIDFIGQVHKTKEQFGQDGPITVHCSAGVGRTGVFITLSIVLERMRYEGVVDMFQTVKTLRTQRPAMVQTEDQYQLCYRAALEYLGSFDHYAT

Homo sapiens = species on record: Homo sapiens; experiment: Selectivity ratio of IC50 for TCPTP (unknown origin) to IC50 for recombinant PTP1B (unknown origin)
How it was run: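 Ratio of TCPTP to PTP1B IC50. Both enzymes (PTP1B at 30 nM recombinant) assayed with 2 mM pNPP, 1 mM DTT, 1 mM EDTA, pH 6.5, 30 min at 37 °C, NaOH stop, A405; IC50 by logit method, triplicate for PTP1B.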

[4] = target: T2, Tyrosine-protein phosphatase non-receptor type 2 (Homo sapiens) (UniProt P17706); experiment: Inhibition of TCPTP (unknown origin) assessed as pNPP hydrolysis at 25 uM after 30 mins relative to control
T2 sequence (whole entry): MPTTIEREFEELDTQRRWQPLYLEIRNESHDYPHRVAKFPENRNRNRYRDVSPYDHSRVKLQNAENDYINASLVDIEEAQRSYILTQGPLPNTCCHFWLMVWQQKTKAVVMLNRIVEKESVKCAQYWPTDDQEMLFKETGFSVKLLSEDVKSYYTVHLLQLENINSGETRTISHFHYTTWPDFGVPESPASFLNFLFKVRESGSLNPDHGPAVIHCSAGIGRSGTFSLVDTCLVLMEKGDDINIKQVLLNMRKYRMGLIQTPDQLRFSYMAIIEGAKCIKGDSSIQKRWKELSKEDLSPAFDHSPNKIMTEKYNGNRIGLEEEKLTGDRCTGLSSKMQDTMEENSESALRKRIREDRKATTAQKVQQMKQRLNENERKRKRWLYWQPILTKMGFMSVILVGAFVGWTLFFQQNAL

[5] = target: T3, Tyrosine-protein phosphatase non-receptor type 1 (Homo sapiens) (UniProt P18031); experiment: Competitive inhibition of recombinant PTP1B (unknown origin) assessed as pNPP hydrolysis at 0.1 to 0.8 uM after 30 mins by Lineweaver-Burk plot analysis
T3 sequence (whole entry): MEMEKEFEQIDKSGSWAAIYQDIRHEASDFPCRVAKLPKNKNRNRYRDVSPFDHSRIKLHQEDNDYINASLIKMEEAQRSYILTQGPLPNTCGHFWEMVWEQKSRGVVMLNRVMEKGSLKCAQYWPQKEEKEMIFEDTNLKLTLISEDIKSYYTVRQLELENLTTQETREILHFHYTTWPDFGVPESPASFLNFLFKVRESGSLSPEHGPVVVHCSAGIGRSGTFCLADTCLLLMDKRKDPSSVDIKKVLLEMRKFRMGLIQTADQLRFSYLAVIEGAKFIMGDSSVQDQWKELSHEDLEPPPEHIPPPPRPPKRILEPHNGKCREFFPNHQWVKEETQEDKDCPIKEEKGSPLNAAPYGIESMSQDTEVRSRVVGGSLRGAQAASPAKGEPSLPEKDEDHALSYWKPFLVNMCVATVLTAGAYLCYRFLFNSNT
How it was run: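 Kinetics in 100 µL of 50 mM MOPS pH 6.5 with 30 nM recombinant PTP1B. pNPP in 2-fold dilutions from 64 mM, inhibitor at 0.1–0.8 µM (0 as reference). Km and Vmax from Michaelis–Menten fits; mechanism judged by Lineweaver–Burk double-reciprocal plots.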

CHO = experiment: Inhibition of PTP1B in CHO cells transfected with human insulin receptor-beta assessed as increase in insulin-mediated tyrosine phosphorylation of insulin receptor-beta at 25 to 50 uM preincubated for 4 hrs followed by insulin stimulation measured after 10 mins by Western blot analysis; type: cell-based; settings: Cricetulus griseus
How it was run: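 CHO cells in F12/10% FBS transfected 8 h with 2 µg human IR plasmid, reseeded and grown 24 h at 37 °C, 5% CO2. Serum-starved 2 h, compound 4 h, then 10 nM insulin 10 min. Lysates (Triton/HEPES pH 7.4 buffer) run on SDS-PAGE, blotted with PY-20 and β-actin.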

Row | inhibition [1] | inhibition [2] | inhibition [3] | Ratio IC50 (Homo sapiens) | inhibition [4] | inhibition [5] | Structure (SMILES) | inhibition (CHO)
1 | < 50% | < 50% | < 50% | 16 | – | – | CCOc1cc(NS(C)(=O)=O)c(OCC)cc1CNC(=O)Nc1ccc(C)cc1 | –
2 | – | < 50% | < 50% | 6 | – | – | CCOc1cc(NS(C)(=O)=O)c(OCC)cc1CNC(=O)Nc1ccc(Br)cc1 | –
3 | – | < 50% | < 50% | > 120 | < 50% | Active | CCOc1cc(NS(C)(=O)=O)c(OCC)cc1CNC(=O)Nc1ccc(OC)cc1 | Active
